In article PMC2854023 (Journal of biomolecular screening, 2010):
pIC50: −log10 of the molar value. Like-named read-outs stand apart in the source and are kept apart here.

Tests used:
[1] = target: human PDE7A1 (Homo sapiens, UniProt Q13946); assay: Fission yeast 5FOA growth assay / HTS, PDE7A-expressing strain CHP1189; assay type: cell-based; settings: for average OD600 in PDE7A HTS: 20μM compound, 48 hours growth in 5FOA medium, duplicate; for stimulation of 5FOA-resistant growth, PDE7A-expressing strain: range of concentrations, 48 hours, OD600
Sequence of human PDE7A1 (Q13946 whole entry): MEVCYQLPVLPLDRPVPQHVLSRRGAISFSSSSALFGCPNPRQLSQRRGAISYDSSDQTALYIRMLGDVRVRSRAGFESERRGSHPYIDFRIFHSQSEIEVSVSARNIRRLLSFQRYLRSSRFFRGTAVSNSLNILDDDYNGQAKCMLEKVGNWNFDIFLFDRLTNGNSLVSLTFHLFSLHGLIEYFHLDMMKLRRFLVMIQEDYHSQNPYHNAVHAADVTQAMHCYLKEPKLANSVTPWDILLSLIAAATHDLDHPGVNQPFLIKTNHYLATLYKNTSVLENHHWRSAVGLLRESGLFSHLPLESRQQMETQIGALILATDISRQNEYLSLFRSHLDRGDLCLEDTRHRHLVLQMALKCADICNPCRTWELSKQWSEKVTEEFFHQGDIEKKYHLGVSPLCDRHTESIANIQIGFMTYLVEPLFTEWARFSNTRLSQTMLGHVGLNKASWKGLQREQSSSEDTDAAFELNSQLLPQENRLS
In short: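 Fission yeast strain CHP1189 carries human PDE7A in place of cgs2, plus gpa2Δ, pap1Δ and fbp1-ura4/fbp1-lacZ reporters. It was grown to exponential phase in EMM with 2.5 mM cAMP, then resuspended in 5FOA medium at 1 × 10^5 cells/ml. Compounds were mostly at 20μM, in duplicate, with DMSO negative and 5mM cAMP positive controls. Growth was 48 h at 30°C, read as OD600. Per-plate Z scores were combined into a composite Z score.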

[2] = test system: TNFα release by LPS-treated U937 cells; assay: TNFα release assay in PMA-activated, LPS-treated U937 cells; assay type: cell-based, human; settings: for TNFα release, combined with rolipram, 3 hours LPS / TNFα release, combined with rolipram, 20 hours LPS: 10μM each, compared to rolipram alone
In short: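 U937 cells at 10^6 cells/ml in RPMI 1640 with 10% FBS were primed 17 hr with 300 ng/ml PMA. Aliquots of […] were diluted with equal medium and given 10 μM compound, alone or with rolipram, for 1 hr; vehicle was ethanol with <0.1% DMSO. LPS (25 μg/ml) followed, and supernatant TNFα was measured by ELISA at 3 or 20 h. Values are % of vehicle, 2–6 independent experiments, paired one-tailed t-test.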

[3] = target: PDE7B (Homo sapiens, UniProt Q9NP56); assay: In vitro PDE enzyme assay; assay type: biochemical; settings: for IC50 on PDE7B relative to PDE7A: in vitro enzyme assays, PDE7B vs PDE7A
Sequence of PDE7B (Q9NP56 whole entry, species assumed): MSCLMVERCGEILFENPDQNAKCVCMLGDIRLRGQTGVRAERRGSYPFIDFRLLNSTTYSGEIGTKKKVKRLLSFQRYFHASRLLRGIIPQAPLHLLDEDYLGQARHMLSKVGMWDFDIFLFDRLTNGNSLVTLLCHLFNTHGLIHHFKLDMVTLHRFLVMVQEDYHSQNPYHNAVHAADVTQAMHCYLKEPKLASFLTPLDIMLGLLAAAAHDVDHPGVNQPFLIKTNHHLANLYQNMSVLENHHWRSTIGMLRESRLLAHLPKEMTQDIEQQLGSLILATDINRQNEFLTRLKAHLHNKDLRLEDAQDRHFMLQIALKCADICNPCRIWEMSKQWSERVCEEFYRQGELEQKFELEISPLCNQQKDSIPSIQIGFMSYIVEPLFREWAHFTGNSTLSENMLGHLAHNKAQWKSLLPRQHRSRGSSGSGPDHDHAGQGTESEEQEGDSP
In short: (§1)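 Radiometric PDE assay with 25nM initial 3H-cAMP for 15 min, over which the hydrolysis rate was constant. 3H-AMP was separated by Ba(OH)2 precipitation and remaining cAMP counted by scintillation. PDE7A was commercial; PDE7B was a gift. IC50 is the concentration halving the hydrolysis rate relative to vehicle controls. PDE7B Km came from Michaelis-Menten kinetics, analysed by Lineweaver-Burke and Eadie-Hofstee plots.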

[4] = target: PDE2A (Homo sapiens, UniProt O00408); assay: Fission yeast 5FOA growth assay, PDE2A-expressing strain; assay type: cell-based; settings: data not shown
In short: (§2)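 Fission yeast 5FOA growth assays used strains each expressing one mammalian PDE, read as OD600. For cGMP-specific PDEs, strains lacked adenylate cyclase and the 5FOA medium contained 30μM to 1mM cGMP.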

[5] = target: PDE1C (Homo sapiens, UniProt Q14123); assay: Fission yeast 5FOA growth assay, PDE1C-expressing strain; assay type: cell-based; settings: data not shown
In short: as §2

[6] = target: PDE8A (Homo sapiens, UniProt O60658); assay: Fission yeast 5FOA growth assay, PDE8A-expressing strain; assay type: cell-based; settings: data not shown
Sequence of PDE8A (O60658 whole entry, species assumed): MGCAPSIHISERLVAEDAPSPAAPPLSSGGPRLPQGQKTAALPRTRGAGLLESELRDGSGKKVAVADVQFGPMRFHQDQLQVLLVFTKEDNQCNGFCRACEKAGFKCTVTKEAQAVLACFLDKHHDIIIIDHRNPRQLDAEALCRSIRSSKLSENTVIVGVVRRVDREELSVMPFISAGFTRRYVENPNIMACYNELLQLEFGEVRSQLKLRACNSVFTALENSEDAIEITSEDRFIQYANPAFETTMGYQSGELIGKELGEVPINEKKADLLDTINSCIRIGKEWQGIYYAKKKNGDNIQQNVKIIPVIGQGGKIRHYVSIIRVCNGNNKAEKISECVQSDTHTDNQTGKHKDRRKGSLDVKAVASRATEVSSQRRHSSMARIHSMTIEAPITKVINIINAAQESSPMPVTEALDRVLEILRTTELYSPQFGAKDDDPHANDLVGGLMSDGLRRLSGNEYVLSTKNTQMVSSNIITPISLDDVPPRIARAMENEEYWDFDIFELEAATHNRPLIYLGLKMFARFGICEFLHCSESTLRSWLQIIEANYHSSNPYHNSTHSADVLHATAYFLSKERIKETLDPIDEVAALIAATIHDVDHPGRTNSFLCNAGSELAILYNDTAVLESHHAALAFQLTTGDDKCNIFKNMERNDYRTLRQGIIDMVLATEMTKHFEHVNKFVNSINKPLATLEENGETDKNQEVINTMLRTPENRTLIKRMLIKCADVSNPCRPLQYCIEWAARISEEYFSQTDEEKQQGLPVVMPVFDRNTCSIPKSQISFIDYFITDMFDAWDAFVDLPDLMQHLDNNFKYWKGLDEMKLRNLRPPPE
In short: as §2

[7] = target: PDE5A (Homo sapiens, UniProt O76074); assay: Fission yeast 5FOA growth assay, PDE5A-expressing strain; assay type: cell-based; settings: data not shown
In short: as §2

[8] = target: PDE11A (Homo sapiens, UniProt Q9HCR9); assay: Fission yeast 5FOA growth assay, PDE11A-expressing strain; assay type: cell-based; settings: data not shown
Sequence of PDE11A (Q9HCR9 whole entry, species assumed): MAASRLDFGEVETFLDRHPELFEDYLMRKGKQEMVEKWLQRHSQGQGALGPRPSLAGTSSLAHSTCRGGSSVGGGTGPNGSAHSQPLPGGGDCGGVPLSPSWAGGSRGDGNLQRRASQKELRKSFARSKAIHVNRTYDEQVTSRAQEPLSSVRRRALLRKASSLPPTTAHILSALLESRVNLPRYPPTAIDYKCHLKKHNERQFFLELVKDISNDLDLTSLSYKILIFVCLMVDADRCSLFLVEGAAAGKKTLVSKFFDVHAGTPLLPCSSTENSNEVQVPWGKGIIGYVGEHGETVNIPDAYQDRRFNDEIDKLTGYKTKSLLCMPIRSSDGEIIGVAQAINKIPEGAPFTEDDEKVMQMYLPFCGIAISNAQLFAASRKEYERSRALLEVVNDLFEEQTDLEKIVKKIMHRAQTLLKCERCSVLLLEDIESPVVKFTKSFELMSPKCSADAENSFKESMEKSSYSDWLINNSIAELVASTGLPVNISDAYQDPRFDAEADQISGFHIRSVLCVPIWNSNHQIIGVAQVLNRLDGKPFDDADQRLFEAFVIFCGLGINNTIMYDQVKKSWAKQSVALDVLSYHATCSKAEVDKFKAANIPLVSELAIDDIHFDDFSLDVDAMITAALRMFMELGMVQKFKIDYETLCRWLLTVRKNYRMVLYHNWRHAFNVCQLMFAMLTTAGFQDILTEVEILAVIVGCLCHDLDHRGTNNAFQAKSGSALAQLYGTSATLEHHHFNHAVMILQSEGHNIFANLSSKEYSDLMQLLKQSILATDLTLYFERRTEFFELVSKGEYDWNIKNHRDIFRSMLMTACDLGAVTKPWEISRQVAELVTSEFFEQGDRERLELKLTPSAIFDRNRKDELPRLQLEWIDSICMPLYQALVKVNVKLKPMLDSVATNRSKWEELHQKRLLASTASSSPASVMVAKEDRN
In short: as §2

[9] = target: full-length PDE4D2 (residues 1-507) (Homo sapiens, UniProt Q08499); assay: In vitro enzyme assay, full-length PDE4D2; assay type: biochemical; settings: data not shown
Sequence of full-length PDE4D2 (residues 1-507) (Q08499 303-809): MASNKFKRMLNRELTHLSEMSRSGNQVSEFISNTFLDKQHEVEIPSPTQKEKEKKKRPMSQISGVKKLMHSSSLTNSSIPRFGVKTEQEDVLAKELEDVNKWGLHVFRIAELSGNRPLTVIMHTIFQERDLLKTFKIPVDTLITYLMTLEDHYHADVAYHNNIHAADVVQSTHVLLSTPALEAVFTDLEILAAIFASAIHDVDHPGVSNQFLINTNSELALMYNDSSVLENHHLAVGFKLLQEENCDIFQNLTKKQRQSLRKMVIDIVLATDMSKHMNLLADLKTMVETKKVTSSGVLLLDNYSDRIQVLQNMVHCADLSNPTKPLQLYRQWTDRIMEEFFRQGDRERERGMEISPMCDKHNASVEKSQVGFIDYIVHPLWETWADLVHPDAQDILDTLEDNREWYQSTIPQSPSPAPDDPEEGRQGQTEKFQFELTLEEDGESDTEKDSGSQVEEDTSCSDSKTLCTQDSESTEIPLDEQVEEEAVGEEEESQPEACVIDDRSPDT

[10] = target: PDE1B (Homo sapiens, UniProt Q01064); assay: Fission yeast 5FOA growth assay, PDE1B-expressing strain; assay type: cell-based; settings: data not shown
In short: as §2

[11] = target: human PDE4A1 (Homo sapiens, UniProt P27815); assay: Fission yeast 5FOA growth assay, PDE4A1-expressing strain; assay type: cell-based; settings: dose response, 48 hours
In short: (§3)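 5FOA growth assays, run as in the PDE7A screen, used fission yeast strains expressing human PDE4A1, PDE4B2, PDE4D3 or PDE7B1 from the cgs2 locus. Compound was added over a concentration range, with DMSO kept below 0.2%. Cultures grew 48 h at 30°C. OD600 is the mean of four wells.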

[12] = target: human PDE4B2 (Homo sapiens, UniProt Q07343); assay: Fission yeast 5FOA growth assay, PDE4B2-expressing strain; assay type: cell-based; settings: dose response, 48 hours
In short: as §3

[13] = target: T1, mouse PDE4A1 (Mus musculus, UniProt O89084); assay: Fission yeast HTS, mouse PDE4A1-expressing strain; assay type: cell-based; settings: 20μM
T1 sequence (O89084 1-610 isoform O89084-2): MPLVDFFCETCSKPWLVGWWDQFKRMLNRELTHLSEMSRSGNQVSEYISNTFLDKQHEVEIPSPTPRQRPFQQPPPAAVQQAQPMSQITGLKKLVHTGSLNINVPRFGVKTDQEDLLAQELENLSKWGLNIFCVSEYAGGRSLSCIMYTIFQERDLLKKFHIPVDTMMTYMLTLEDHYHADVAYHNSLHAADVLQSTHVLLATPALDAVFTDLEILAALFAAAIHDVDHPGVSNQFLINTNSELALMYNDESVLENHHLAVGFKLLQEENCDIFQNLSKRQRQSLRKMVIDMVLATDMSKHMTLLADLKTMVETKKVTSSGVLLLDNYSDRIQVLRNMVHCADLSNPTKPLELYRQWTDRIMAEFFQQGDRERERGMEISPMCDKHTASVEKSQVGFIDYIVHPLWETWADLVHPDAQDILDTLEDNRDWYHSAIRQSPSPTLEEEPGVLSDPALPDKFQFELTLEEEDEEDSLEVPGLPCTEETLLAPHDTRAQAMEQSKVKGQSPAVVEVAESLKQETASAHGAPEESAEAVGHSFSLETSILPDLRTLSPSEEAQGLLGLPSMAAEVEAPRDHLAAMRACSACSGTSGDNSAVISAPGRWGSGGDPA

[14] = target: human PDE4D3 (Homo sapiens, UniProt Q08499); assay: Fission yeast 5FOA growth assay, PDE4D3-expressing strain; assay type: cell-based; settings: dose response, 48 hours
In short: as §3

[15] = target: PDE3B (Homo sapiens, UniProt Q13370); assay: Fission yeast 5FOA growth assay, PDE3B-expressing strain; assay type: cell-based; settings: data not shown
Sequence of PDE3B (Q13370 whole entry, species assumed): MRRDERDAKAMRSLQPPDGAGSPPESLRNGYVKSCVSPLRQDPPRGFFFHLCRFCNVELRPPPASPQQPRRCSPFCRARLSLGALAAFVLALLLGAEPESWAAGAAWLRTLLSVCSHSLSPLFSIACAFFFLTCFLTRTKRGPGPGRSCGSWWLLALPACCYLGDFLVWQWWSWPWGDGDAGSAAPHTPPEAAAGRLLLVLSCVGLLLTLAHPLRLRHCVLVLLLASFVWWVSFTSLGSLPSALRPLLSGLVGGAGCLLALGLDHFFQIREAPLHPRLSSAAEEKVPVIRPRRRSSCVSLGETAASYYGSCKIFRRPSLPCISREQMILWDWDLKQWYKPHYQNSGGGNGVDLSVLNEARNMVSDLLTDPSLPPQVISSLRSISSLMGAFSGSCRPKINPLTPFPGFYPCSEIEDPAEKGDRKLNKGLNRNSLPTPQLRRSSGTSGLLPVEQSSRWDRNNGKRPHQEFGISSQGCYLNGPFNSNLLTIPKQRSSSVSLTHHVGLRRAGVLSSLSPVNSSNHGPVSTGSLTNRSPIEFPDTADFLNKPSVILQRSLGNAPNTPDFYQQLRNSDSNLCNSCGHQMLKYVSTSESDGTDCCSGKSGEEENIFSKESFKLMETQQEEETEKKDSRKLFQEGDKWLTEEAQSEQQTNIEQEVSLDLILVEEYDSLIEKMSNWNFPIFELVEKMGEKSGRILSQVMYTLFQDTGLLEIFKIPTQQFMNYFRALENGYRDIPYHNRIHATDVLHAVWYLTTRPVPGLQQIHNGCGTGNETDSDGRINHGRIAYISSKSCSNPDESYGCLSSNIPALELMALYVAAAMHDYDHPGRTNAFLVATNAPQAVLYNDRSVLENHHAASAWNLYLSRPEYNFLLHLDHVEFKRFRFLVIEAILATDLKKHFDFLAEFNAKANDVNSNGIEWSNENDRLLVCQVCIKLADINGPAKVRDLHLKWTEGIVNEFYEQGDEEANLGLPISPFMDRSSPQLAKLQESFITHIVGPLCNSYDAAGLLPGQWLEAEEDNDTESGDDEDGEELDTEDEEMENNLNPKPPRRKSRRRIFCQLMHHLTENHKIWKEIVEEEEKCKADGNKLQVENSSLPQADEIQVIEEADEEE
In short: as §2

[16] = test system: PDE10A; assay: Fission yeast 5FOA growth assay, PDE10A-expressing strain; assay type: cell-based; settings: 40μM compound, data not shown
In short: as §2

[17] = target: PDE9A (Homo sapiens, UniProt O76083); assay: Fission yeast 5FOA growth assay, PDE9A-expressing strain; assay type: cell-based; settings: data not shown
In short: as §2

[18] = target: human PDE7B1 (Homo sapiens, UniProt Q9NP56); assay: Fission yeast 5FOA growth assay, PDE7B-expressing strain; assay type: cell-based; settings: range of concentrations, 48 hours, OD600
Sequence of human PDE7B1 (Q9NP56 whole entry): as the sequence (Q9NP56 whole entry, species assumed) above
In short: as §3

[19] = target: PDE7A (Homo sapiens, UniProt Q13946); assay: In vitro PDE enzyme assay; assay type: biochemical
Sequence of PDE7A (Q13946 whole entry, species assumed): as the sequence (Q13946 whole entry) above
In short: as §1

[20] = target: PDE4D catalytic domain (residues 86-413 of PDE4D2) (Homo sapiens, UniProt Q08499); assay: In vitro enzyme assay, PDE4D catalytic domain; assay type: biochemical
Sequence of PDE4D catalytic domain (residues 86-413 of PDE4D2) (Q08499 388-715): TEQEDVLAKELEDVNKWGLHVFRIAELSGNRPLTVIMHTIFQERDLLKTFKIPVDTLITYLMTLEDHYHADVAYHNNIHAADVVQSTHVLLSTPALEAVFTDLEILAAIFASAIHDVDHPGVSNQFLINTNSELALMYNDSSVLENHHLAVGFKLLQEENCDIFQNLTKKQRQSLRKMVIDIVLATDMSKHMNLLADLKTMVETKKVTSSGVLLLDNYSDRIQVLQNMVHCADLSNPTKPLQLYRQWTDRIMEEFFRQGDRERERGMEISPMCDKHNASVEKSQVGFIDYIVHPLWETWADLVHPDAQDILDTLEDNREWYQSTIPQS
In short: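 PDE4D catalytic domain (PDE4D2 residues 86-413) was expressed in and purified from E. coli and tested in the 3H-cAMP hydrolysis assay with Ba(OH)2 precipitation. Enzyme was at 16 nM with 25 nM test compound across varying cAMP concentrations. A separate panel used 2μM compound against PDE4A, PDE4B and PDE4D catalytic domains.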

[21] = 10μM, 1 hr pretreatment, vs vehicle-treated control

C[C@]12CCC(=O)C=C1C=C[C@@H]1[C@@H]2CC[C@@]2(C)[C@H]1CC[C@@]21CCC(=O)O1 [canrenone, reference compound]
average OD600 in PDE7A HTS [1]: > 0.821

COc1ccc(C2CNC(=O)C2)cc1OC1CCCC1 (centres unmarked) [rolipram, reference compound]
TNFα release, compound alone, 20 hours LPS [2, 21]: significant reduction in TNFα release

N#Cc1sc2sc(C#N)c(-c3ccco3)c2c1N [BC30, 3-amino-4-(2-furyl) thieno[2,3-b]thiophene-2,5-dicarbonitrile]
pIC50 [3]: 5.43
effect on Km of PDE7B ([3]; data not shown): appears to increase the Km of PDE7B
IC50 on PDE7B relative to PDE7A [3]: four-fold lower IC50 on PDE7A than PDE7B
effect on 5FOA growth, PDE2A strain [4]: no effect on growth
effect on 5FOA growth, PDE1C strain [5]: no effect on growth
effect on 5FOA growth, PDE8A strain [6]: no effect on growth
effect on 5FOA growth, PDE5A strain [7]: no effect on growth
effect on 5FOA growth, PDE11A strain [8]: no effect on growth
effect on activity of full-length PDE4D2 [9]: neither BC30 nor the other compounds that stimulate the catalytic domain of PDE4D affect the activity of the full-length PDE4D2
effect on 5FOA growth, PDE1B strain [10]: no effect on growth
TNFα release, combined with rolipram, 3 hours LPS [2]: dramatic reduction of TNFα release
TNFα release, combined with rolipram, 20 hours LPS [2]: dramatic reduction of TNFα release
TNFα release, compound alone, 3 hours LPS [2, 21]: significant reduction in TNFα release
TNFα release, compound alone, 20 hours LPS [2, 21]: significant reduction in TNFα release
effect on 5FOA growth, human PDE4A1 strain [11]: no effect on the growth
effect on 5FOA growth, human PDE4B2 strain [12]: no effect on the growth
activity in HTS, mouse PDE4A1 strain [13]: very weak activity
effect on 5FOA growth, human PDE4D3 strain [14]: no effect on the growth
effect on 5FOA growth, PDE3B strain [15]: no effect on growth
OD600 of PDE10A-expressing strain [16]: 0.53
PDE7A inhibition upon rescreening ([1]; 2μM, data not shown): one of the most effective PDE7A inhibitors
rank of Composite Z score in PDE7A HTS ([1]; 20μM screen, 48,176 compounds): 40
stimulation of 5FOA-resistant growth, PDE7A-expressing strain [1]: very potent at low micromolar concentrations
effect on 5FOA growth, PDE9A strain [17]: no effect on growth
stimulation of 5FOA-resistant growth, PDE7B-expressing strain [18]: the best inhibitor of PDE7B
pIC50 [19]: 5.96
effect on Vmax of PDE4D catalytic domain ([20]; 25 nM compound, varying cAMP): doubling the Vmax
effect on cAMP hydrolysis by PDE4D catalytic domain ([20]; 2μM compound, data not shown): significantly stimulate cAMP hydrolysis
concentration producing the maximum increase in PDE4D catalytic domain activity ([20]; enzyme concentration 16 nM): 25 nM

Cc1ccc([N+](=O)[O-])cc1S(=O)(=O)N(C)C [BRL50481, 3-(N,N-dimethylsulfonamido)-4-methyl-nitrobenzene, reference compound]
IC50 on PDE7B relative to PDE7A [3]: 80 fold
TNFα release, combined with rolipram, 3 hours LPS [2]: modestly enhances the rolipram-mediated reduction of TNFα release
TNFα release, combined with rolipram, 20 hours LPS [2]: modestly enhances the rolipram-mediated reduction of TNFα release
stimulation of 5FOA-resistant growth, PDE7A-expressing strain [1]: most effective compound for stimulation of 5FOA-resistant growth
stimulation of 5FOA-resistant growth, PDE7B-expressing strain [18]: rather poor inhibitor of PDE7B, equal to BC11 and BC39, and far less effective than BC30
pIC50 ([19]; read-out: IC50 against PDE7A, in vitro enzyme assay): ~6.82

CC(=O)O[C@@H]1CC[C@@]2(C)[C@@H](CC[C@@H]3[C@@H]2CC[C@]2(C)C(=O)CC[C@@H]32)C1 [androsterone acetate]
average OD600 in PDE7A HTS [1]: > 0.821
